Mdm2-MdmX inh: inhibitors of human Mdm2-MdmX association, primary screen, cell-based, luminescence, split luciferase, SaOS-2, uHTS. Protein Mdm4 (Homo sapiens) + E3 ubiquitin-protein ligase Mdm2 (Homo sapiens), …. SaOS-2 split-luciferase Mdm2/MdmX complementation. inhibition, % at 8 µM. actives 3% (n = 330,000). AID 485346, 2010;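 active means inhibition of at least 50% at 8 µM in the primary screen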
Target sequence (O15151 whole entry, looked up): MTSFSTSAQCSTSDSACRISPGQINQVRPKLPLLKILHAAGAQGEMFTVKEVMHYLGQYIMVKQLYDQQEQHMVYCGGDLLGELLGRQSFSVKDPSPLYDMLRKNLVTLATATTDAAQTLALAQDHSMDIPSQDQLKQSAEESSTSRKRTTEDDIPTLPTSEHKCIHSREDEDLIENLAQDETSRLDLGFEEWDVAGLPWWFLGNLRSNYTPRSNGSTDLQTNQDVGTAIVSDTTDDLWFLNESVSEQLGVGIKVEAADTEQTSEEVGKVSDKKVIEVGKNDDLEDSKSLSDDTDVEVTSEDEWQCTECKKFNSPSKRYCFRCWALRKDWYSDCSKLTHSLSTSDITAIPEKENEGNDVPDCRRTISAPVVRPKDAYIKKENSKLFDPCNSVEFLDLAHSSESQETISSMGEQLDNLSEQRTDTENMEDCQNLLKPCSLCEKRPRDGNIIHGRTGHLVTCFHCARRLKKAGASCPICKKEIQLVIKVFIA
Target sequence (Q00987 whole entry, looked up): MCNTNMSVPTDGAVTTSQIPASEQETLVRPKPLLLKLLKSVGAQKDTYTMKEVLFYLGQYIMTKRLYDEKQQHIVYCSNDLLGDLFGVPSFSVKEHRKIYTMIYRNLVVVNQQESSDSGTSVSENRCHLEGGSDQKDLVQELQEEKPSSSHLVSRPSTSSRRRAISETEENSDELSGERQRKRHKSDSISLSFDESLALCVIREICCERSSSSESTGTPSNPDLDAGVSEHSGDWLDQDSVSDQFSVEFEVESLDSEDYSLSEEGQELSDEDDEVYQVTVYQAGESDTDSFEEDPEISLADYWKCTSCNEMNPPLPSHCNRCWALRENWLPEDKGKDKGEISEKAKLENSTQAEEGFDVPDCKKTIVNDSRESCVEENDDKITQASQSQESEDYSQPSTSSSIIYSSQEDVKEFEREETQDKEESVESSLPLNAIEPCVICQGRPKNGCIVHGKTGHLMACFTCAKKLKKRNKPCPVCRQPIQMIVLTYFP
CSC inhib: cancer stem cell viability inhibitors, primary screen, luminescence; AID 2717, 2010; cancer stem cell-like cells viability; inhibition, % at 7.5 µM; actives 1.1% (n = 300,000); in the data active means inhibition above about 75%; tested in HMLE shEcad cells
XBP1 UPR activ: activators of adaptive XBP1 UPR arm, primary screen, cell-based, CHO-XBP1 luciferase reporter, luminescence, uHTS. AID 463104, 2010. IRE1-XBP1 UPR activation; percent of tunicamycin response, DMSO as zero. actives 0.33% (n = 330,000). activation, % at 20 µM;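 active means versus positive control, 20 µM dose yields 30% or more activation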;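 further: 100% = tunicamycin at 10 µg/mL and 0% = DMSO only wells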
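Material: CHO cell line with stable XBP1 luciferase reporter; buffer or medium: F12 medium containing 10% fetal bovine serum; compound: single point, 20 µM final compound, 1% DMSO; incubation: 6 h treatment, 37 °C; measured by: glow luminescence from Steady-Glo reagent; evaluation: activation, % of tunicamycin; control set: tunicamycin high, DMSO low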
Beta cell apopt: inhibitors of cytokine-induced beta cell apoptosis, primary screen, luminescence. INS-1E cytokine-induced death, ATP luminescence, 48 h; percent of positive-control rescue, neutral wells zero. AID 435005, 2010. protection from apoptosis, % (test concentration not listed). actives 0.8% (n = 300,000);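 active means Every replicate reaches about 75%, or at least half do and their mean reaches it too, limit read from the data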;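 further: 0% = cytokine-treated negative control wells and 100% = positive control rescue; higher means more ATP so stronger rescue from cytokine killing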
CHOP UPR activ: activators of apoptotic CHOP UPR arm, primary screen, cell-based, CHO-CHOP luciferase reporter, luminescence, uHTS | UPR activation; percent of tunicamycin response over DMSO baseline | activation, % at 10 µM | actives 0.34% (n = 330,000);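 active means at 10 µM dose, activation of 40% or more, normalized to positive control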;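 further: 100% = tunicamycin at 10 µg/mL and 0% = DMSO alone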
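System: CHO-CHOP luciferase reporter cell line | Buffer or medium: F12 medium containing 10% fetal bovine serum | Doses: One dose, 10 µM in 0.5% DMSO | Times: 6 h compound exposure at 37 °C after overnight seeding | Signal: Luciferase luminescence | Read-out: % activation vs tunicamycin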
T cruzi inh: inhibitors of intracellular T. cruzi growth, primary screen, luminescence, NIH3T3 host cells | inhibition, % (no concentration beside the values) | actives 1.4% (n = 300,000) | T. cruzi beta-gal in NIH3T3, 90 h;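 active means mean inhibition across valid replicates above about 55%, limit read from the data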;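 further: signal also drops with host cell toxicity which is not excluded here; 0% = plate median of DMSO wells and 100% = zero luminescence signal; higher percent means less beta-gal luminescence so fewer parasites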
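Read-out: Parasite load inhibition, % | Test system: Mouse NIH/3T3 fibroblasts infected with β-gal-expressing T. cruzi Tulahuen C4 | Amount: 5,000 cells/well | Medium: DMEM, 2% fetal bovine serum | Signal: GalScreen β-gal luminescence, detergent lysis, 60 min | Timing: 3 h attach, ≥90 h co-culture | Also added: Tulahuen C4 trypomastigotes, 5000/well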
UPR CHOP confirm: activators of apoptotic CHOP UPR arm, confirmation, cell-based, CHO-CHOP luciferase reporter, single concentration; activation, % at 10 µM; AID 463112, 2010; actives 64% (n = 1,000); CHO-CHOP cells, CHOP-luciferase reporter luminescence; percent of tunicamycin response, DMSO as zero; shares compounds with CHOP UPR activ; in the data active means activation above about 33%;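 further: 0% = DMSO wells and 100% = tunicamycin 10 µg/mL wells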
Starred values were filed as active, the others as inactive; / = not tested or not shown. An excerpt weighted towards active compounds, which were near 5% of everything screened.

SMILES	Mdm2-MdmX inh	CSC inhib	XBP1 UPR activ	Beta cell apopt	CHOP UPR activ	T cruzi inh	UPR CHOP confirm
COCCN1CSC(=S)N(Cc2ccco2)C1	6.2	0.9	4.0	-6.4	90.8*	/	53.0*
CC(C)N1CSC(=S)N(Cc2ccccc2)C1	27.2	2.8	0.7	-0.7	74.7*	14.5	93.5*
C/C(CCc1ccco1)=N/NC(=O)CCC(=O)Nc1ccc(Br)cc1	0.9	1.9	-3.5	-2.1	0.5	0.1	/
CCOC(=O)c1ccc(N=C2C(=S)N(c3ccc(C(=O)OCC)cc3)C(=N)N2/N=C/c2ccccc2)cc1	-45.8	1.9	10.3	7.4	53.1*	0.5	36.7*
O=C(Nc1nc2ccccc2s1)c1ccc([N+](=O)[O-])o1	-7.3	33.3	2.5	-28.2	73.4*	53.0	8.0
N#CC1(C#N)COC23CCCCC2C1(C#N)C(=N)O3 (stereo not drawn)	4.7	-16.8	-4.1	-8.0	64.7*	-12.1	54.7*
Clc1ccc(C(c2nnnn2C2CCCC2)N2CCN(Cc3ccncc3)CC2)cc1 (stereo not drawn)	6.1	-5.2	-0.9	-3.5	0.6	-4.4	/
CCN1CCN(C(c2cccnc2)c2c(NC(=O)c3ccco3)sc(C)c2C)CC1 (stereo not drawn)	-8.9	/	0.9	/	1.5	/	/
CSc1ccccc1NC(=O)CN(C)C(=O)COc1cccc2cccnc12	10.8	26.6	13.0	-4.0	47.6*	/	12.5
Cc1ccc(/C=[N+](\[O-])c2ccc(N(C)C)cc2)c2nsnc12	-21.3	/	3.3	/	1.3	28.0	/
O=C(C1CC=CCC1)N1CCN(C(=O)C2CC=CCC2)CC1 (stereo not drawn)	-0.8	-0.4	-0.2	-3.0	4.1	-16.0	/
CC(=O)Nc1cccc(-c2nc3ccccc3o2)c1	10.6	-11.7	0.2	-8.6	3.7	-5.9	/
CC(=O)N(C)Cc1ccc(C(=O)CCl)cc1	24.3	-2.4	-7.8	3.2	94.1*	74.3*	2.4
CC(C)CNC(=O)c1ccc2c(c1)C(=O)N(Cc1ccco1)C2=O	7.8	-15.8	-2.2	1.6	-2.3	-3.4	/
O=S(=O)(c1cc(F)ccc1F)N1CCN(c2ncccn2)CC1	1.4	0.5	-4.8	3.1	1.8	6.1	/
C=CC[C@H](CC(=O)NCCO)C(=O)N[C@H](COC(=O)[C@@H](CC=C)Cc1ccc(F)cc1)Cc1ccccc1	-24.4	/	0.5	-8.0	0.0	/	/
N#CC12COC3(CCCCC3C1(C#N)C#N)OC2=N (stereo not drawn)	4.9	4.7	-2.5	3.0	46.2*	-12.6	43.2*
CCN(Cc1ccccc1)c1ccc(/C=C(\C#N)c2ccccn2)cc1	-168.4	21.6	-0.8	10.5	6.5	15.9	/
CC(C)=CCc1c(O)ccc2c1OC(c1ccc(O)c(O)c1)CC2=O (stereo not drawn)	7.3	45.3	15.2	0.0	68.7*	-21.7	27.1
CCn1c(SCc2ccc(OC)c(F)c2)nc2ccccc2c1=O	20.2	/	0.9	-2.1	3.5	20.4	/
Cc1nonc1CC(=O)N1CCCC(C(=O)c2ccc(Cl)cc2)C1 (stereo not drawn)	2.3	-2.4	-0.3	-6.5	0.0	2.3	/
O=C(CS(=O)(=O)c1ccc(Cl)cc1)Nc1nnc(-c2cccs2)o1	3.9	-8.0	-3.0	-3.4	-1.1	-11.2	/
Cc1cccc(C(=O)OCc2cc(=O)oc3c(C)c(C)ccc23)c1O	-30.2	0.7	34.1*	-2.1	43.2*	-0.5	4.5
Cc1ccc(C(=O)N/N=C2\CC3CC=CC23)c(C)c1 (stereo not drawn)	11.8	-4.0	-5.6	-6.6	0.5	-5.3	/
Cc1ccc(NC(=O)c2ccc([N+](=O)[O-])o2)cc1S(=O)(=O)N1CCOCC1	18.0	2.1	-0.2	94.0*	82.4*	9.3	39.6*
SMILES	Mdm2-MdmX inh	CSC inhib	XBP1 UPR activ	Beta cell apopt	CHOP UPR activ	T cruzi inh	UPR CHOP confirm
CCCCNS(=O)(=O)c1ccc2nc(-c3cccnc3)cc(C(=O)NCCCN(CC)CC)c2c1	-9.2	-10.9	-0.1	-5.9	0.2	-8.9	/
CC(C)(C)N1CSC(=S)N(Cc2ccccc2)C1	43.6	10.6	-1.0	0.4	85.7*	-12.0	81.6*
CC(C)[C@H](NC(=O)OC(C)(C)C)c1nnc(S(=O)(=O)Cc2c(F)cccc2Cl)o1	30.2	44.0	-4.6	6.6	133.9*	-55.7	95.0*
Cc1cccc(NC(=O)c2nc[nH]c2C(=O)N(C)Cc2ccccc2)c1	-6.4	-5.1	1.8	-1.4	4.2	/	/
CCOC(=O)c1c(S(=O)(=O)N2CCN(c3ccc(F)cc3)CC2)c(C)n(C)c1C	14.2	-8.2	0.1	-7.9	-1.7	9.2	/
COc1ccc(C(C(=O)NCC2CCCO2)N(C(=O)CNC(=O)c2cccs2)c2ccc(C(C)=O)cc2)cc1OC (stereo not drawn)	-5.5	2.1	-4.2	2.1	-1.3	13.9	/
CC(=O)NCc1ccc(C(=O)CCl)s1	24.3	20.7	-8.6	-56.9	63.7*	56.2*	-4.9
Fc1ccc(NC(=S)N2CCCC2)cc1Cl	-7.6	-1.4	-0.4	-1.2	-0.3	2.2	/
COc1ccc(C2OC34CCCCC3C(C#N)(C#N)C2(C#N)C(=N)O4)cc1 (stereo not drawn)	-6.8	-3.7	-7.1	-6.6	53.8*	-10.5	35.0*
Cc1cc(C(=O)CCl)c(C)n1-c1cccc(S(=O)(=O)N2CCOCC2)c1	45.4	7.7	-5.0	-14.0	206.9*	-34.8	63.5*
CCCC[C@H]1C2=C3[C@@H](CC(C(=O)OC)=C[C@@H](C(=O)OC)[C@H]3C(C)(C)C2=O)n2c(=O)n(-c3ccccc3)c(=O)n21	29.0	/	-1.5	-5.1	1.5	14.3	/
Cc1ccc(C)c(NC(=S)NCc2cccn2C)c1	1.6	-6.9	1.8	1.3	-0.6	0.3	/
Cc1ccc(/C=N/N=C2\SCC(=O)N2CC2CC2)cc1	-10.3	1.8	0.3	1.1	2.4	/	/
Cc1ccc2c(c1)c(N=Nc1ccc([N+](=O)[O-])cc1)c(O)n2C	19.4	4.8	98.9*	-3.0	72.9*	-2.3	3.5
CC(=O)Nc1ccc(S(=O)(=O)N(C)CC(=O)OCC(=O)Nc2cccnc2Cl)cc1	-16.1	-5.5	-3.4	-1.8	-0.1	5.0	/
CN(C)c1ncc(C2=C(Cl)C(=O)C(N3CCCC3)=C(Cl)C2=O)s1	-17.4	4.2	0.8	-13.3	83.2*	20.4	-7.5
O=C(COC(=O)c1cc(S(=O)(=O)N2CCOCC2)ccc1Cl)Nc1ccc2c(c1)OCO2	1.6	3.0	-3.1	-6.4	2.7	5.8	/

High-throughput results from PubChem BioAssay.
